# Reference: ChEMBL document CHEMBL3421606, “Organoselenocyanates and symmetrical diselenides redox modulators: Design, synthesis and biological evaluation” (Eur J Med Chem, 2015)
# pIC50: −log10 of the molar value.
# What was measured:
# [1] = system: HepG2; test: Cytotoxicity against human HepG2 cells after 48 hrs by MTT assay; assay type: functional, cell-based; settings: for pIC50: Homo sapiens, HepG2, 48 h, read-out: IC50; for IC50: hepg2
# Summary of the method: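 HepG2 grown in DMEM with 10% calf serum at 37 °C. Seeded at 50,000 cells/mL, grown 2 days, then serial compound dilutions added for 48 h at 37 °C, 10% CO2. MTT at 0.5 mg/mL final for 2 h; formazan dissolved in DMSO and read at 590 nm. IC50 = concentration giving 50% of untreated-control absorbance, from dose-response curves, mean of two parallel experiments. 5-FU as reference.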
# [2] = Antioxidant activity assessed as glutathione peroxidase like activity after 3 mins by spectrophotometry; assay type: physicochemical; settings: 0.05 h
# Summary of the method: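 NADPH-glutathione reductase coupled assay in 50 mM phosphate buffer with 0.1% Triton X-100, plus glutathione, glutathione reductase and NADPH. Compound at 41 µM; reaction started with 0.8 mM H2O2. A340 recorded over 3 min to give ΔA/min, background-corrected for H2O2+GSH and for compound colour. Ebselen 41 µM as reference.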
# [3] = Antioxidant activity assessed as DPPH free radical scavenging activity after 30 mins by spectrophotometry; assay type: physicochemical; settings: 0.5 h
# Summary of the method: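 Compounds in methanol at 1 mg/ml. 200 µL added to 0.4 ml of 0.1 mM DPPH in methanol. Kept 30 min in the dark, then absorbance read at 517 nm against a blank (methanol, no DPPH). Scavenging % = (A blank − A sample)/A blank x 100. Ascorbic acid and ebselen served as reference antioxidants.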
# [4] = Antioxidant activity assessed as bleomycin-Fe2+-induced DNA degradation after 1 hr by spectrophotometry; assay type: physicochemical
# Summary of the method: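 Mix of calf thymus DNA 0.5 mg/ml, bleomycin sulfate 0.05 mg/ml, MgCl2 5 mM, FeCl3 and test compound 2 mM, held 1 h at 37 °C. Stopped with EDTA, then 1% TBA and 25% HCl added, heated 80 °C 30 min. Cooled and centrifuged; TBA-reactive substances read at 532 nm as MDA equivalents. Ascorbic acid as reference. Means of 3 replicates.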
# [5] = system: Staphylococcus aureus; test: Antimicrobial activity against Staphylococcus aureus assessed as diameter of inhibition zone after 2 days by agar diffusion assay; assay type: functional
# Summary of the method: (§1)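 Agar well/disc diffusion. 100 µL of suspension, 1x10^8 CFU/mL bacteria on nutrient agar or 1x10^4 spores/mL C. albicans on potato dextrose agar. 6 mm paper discs soaked with 20 µl of 1 mg/ml compound (20 µg per disc), incubated at 30°C. Inhibition zone diameter (mm) read after 1 and 2 days. Ampicillin (bacteria) and clotrimazole (fungus) controls at the same concentration.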
# [6] = system: Staphylococcus aureus; test: Antimicrobial activity against Staphylococcus aureus assessed as diameter of inhibition zone after 2 days by agar diffusion assay relative to ampicillin; assay type: functional; set-up: concentration or dose not given beside the values
# Summary of the method: (§2)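 Agar diffusion with 6 mm discs carrying 20 µL of 1 mg/ml compound on nutrient agar seeded with 1x10^8 CFU/mL bacteria, incubated at 30°C. Ampicillin run the same way at the same concentration. % activity index = inhibition zone of compound / inhibition zone of ampicillin x 100.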
# [7] = system: Candida albicans; test: Antimicrobial activity against Candida albicans assessed as diameter of inhibition zone after 1 day by agar diffusion assay; assay type: functional; summary of the method: as §1
# [8] = system: Escherichia coli; test: Antimicrobial activity against Escherichia coli assessed as diameter of inhibition zone after 2 days by agar diffusion assay relative to ampicillin; assay type: functional; summary of the method: as §2
# [9] = system: Escherichia coli; test: Antimicrobial activity against Escherichia coli assessed as diameter of inhibition zone after 2 days by agar diffusion assay; assay type: functional; summary of the method: as §1
compound,measurement,setting,value
N#C[Se]c1ccc(-n2[se]c3ccccc3c2=O)cc1,pIC50,[1],4.19
same,Activity,[2],Not Active
same,Activity,[3],Active
same,OD,[4],0.09
CC(C)C(C(=O)NC(C)(C)C)N(CCc1c[nH]c2ccccc12)C(=O)c1ccccc1[Se][Se]c1ccccc1C(=O)N(CCc1c[nH]c2ccccc12)C(C(=O)NC(C)(C)C)C(C)C (stereo not drawn),pIC50,[1],4.35
same,Activity,[2],Active
same,Activity,[3],Not Active
same,OD,[4],0.07
Cc1ccc(C(C(=O)NC(C)(C)C)N(CCc2c[nH]c3ccccc23)C(=O)c2ccccc2[Se][Se]c2ccccc2C(=O)N(CCc2c[nH]c3ccccc23)C(C(=O)NC(C)(C)C)c2ccc(C)cc2)cc1 (stereo not drawn),IC50,[1],Not Active
same,diameter of the inhibition zone (DIZ),[5],12 mm
same,Activity_index,[6],55%
same,Activity,[2],Active
same,Activity,[3],Not Active
same,OD,[4],0.073
CC(C)C(C(=O)NC(C)(C)C)N(Cc1ccccc1)C(=O)c1ccccc1[Se][Se]c1ccccc1C(=O)N(Cc1ccccc1)C(C(=O)NC(C)(C)C)C(C)C (stereo not drawn),IC50,[1],Not Active
same,Activity,[2],Active
same,Activity,[3],Not Active
same,OD,[4],0.073
N#C[Se]c1ccc(NC(=O)/C=C\C(=O)O)cc1,pIC50,[1],5.30
same,diameter of the inhibition zone (DIZ),[5],16 mm
same,Activity_index,[6],73%
same,diameter of the inhibition zone (DIZ),[7],27 mm
same,Activity,[3],Active
same,OD,[4],0.051
N#C[Se]c1ccc(N2C(=O)C=CC2=O)cc1,pIC50,[1],6.22
same,Activity,[2],Active
same,Activity,[3],Not Active
same,OD,[4],0.082
N#C[Se]c1ccc(NC(=O)CCC(=O)O)cc1,IC50,[1],Not Active
same,diameter of the inhibition zone (DIZ),[5],15 mm
same,Activity_index,[6],68%
same,Activity,[3],Active
same,OD,[4],0.053
N#C[Se]c1ccc(N2C(=O)CCC2=O)cc1,IC50,[1],Not Active
same,diameter of the inhibition zone (DIZ),[5],21 mm
same,Activity_index,[6],95%
same,diameter of the inhibition zone (DIZ),[7],28 mm
same,Activity,[3],Not Active
same,OD,[4],0.065
N#C[Se]c1ccc(NC(=O)CCCC(=O)O)cc1,pIC50,[1],5.15
same,diameter of the inhibition zone (DIZ),[5],20 mm
same,Activity_index,[6],91%
same,Activity,[2],Active
same,Activity,[3],Not Active
same,OD,[4],0.068
N#C[Se]c1ccc(N2C(=O)CCCC2=O)cc1,pIC50,[1],4.33
same,Activity,[2],Active
same,Activity,[3],Not Active
same,OD,[4],0.078
O=C(O)/C=C\C(=O)Nc1ccc([Se][Se]c2ccc(NC(=O)/C=C\C(=O)O)cc2)cc1,pIC50,[1],5.52
same,diameter of the inhibition zone (DIZ),[5],21 mm
same,Activity_index,[6],95%
same,Activity,[2],Active
same,Activity,[3],Active
same,OD,[4],0.089
O=C1C=CC(=O)N1c1ccc([Se][Se]c2ccc(N3C(=O)C=CC3=O)cc2)cc1,pIC50,[1],4.89
same,Activity_index,[8],29%
same,Activity,[2],Active
same,Activity,[3],Active
same,OD,[4],0.055
same,diameter of the inhibition zone (DIZ),[9],7 mm
O=C(O)CCC(=O)Nc1ccc([Se][Se]c2ccc(NC(=O)CCC(=O)O)cc2)cc1,IC50,[1],Not Active
same,diameter of the inhibition zone (DIZ),[5],20 mm
same,Activity_index,[6],91%
same,Activity,[2],Active
same,diameter of the inhibition zone (DIZ),[7],19 mm
same,Activity,[3],Active
same,OD,[4],0.088
O=C1CCC(=O)N1c1ccc([Se][Se]c2ccc(N3C(=O)CCC3=O)cc2)cc1,pIC50,[1],4.85
same,diameter of the inhibition zone (DIZ),[5],14 mm
same,Activity_index,[6],64%
same,Activity,[2],Active
same,Activity,[3],Not Active
same,OD,[4],0.074
O=C(O)CCCC(=O)Nc1ccc([Se][Se]c2ccc(NC(=O)CCCC(=O)O)cc2)cc1,pIC50,[1],4.17
same,diameter of the inhibition zone (DIZ),[5],20 mm
same,Activity_index,[6],91%
same,Activity,[2],Active
same,diameter of the inhibition zone (DIZ),[7],16 mm
same,Activity,[3],Active
same,OD,[4],0.083
O=C1CCCC(=O)N1c1ccc([Se][Se]c2ccc(N3C(=O)CCCC3=O)cc2)cc1,pIC50,[1],4.46
same,diameter of the inhibition zone (DIZ),[5],21 mm
same,Activity_index,[6],90%
same,Activity,[2],Active
same,Activity,[3],Not Active
same,OD,[4],0.09
O=c1c2ccccc2[se]n1-c1ccc([Se][Se]c2ccc(-n3[se]c4ccccc4c3=O)cc2)cc1,pIC50,[1],4.40
same,Activity,[2],Not Active
same,Activity,[3],Active
same,OD,[4],0.06
CC1(C)S[C@@H]2[C@H](NC(=O)[C@H](N)c3ccccc3)C(=O)N2[C@H]1C(=O)O [AMPICILLIN],diameter of the inhibition zone (DIZ),[5],22 mm
same,diameter of the inhibition zone (DIZ),[9],24 mm
O=C1O[C@H]([C@@H](O)CO)C(O)=C1O [ASCORBIC ACID],OD,[4],0.062
Clc1ccccc1C(c1ccccc1)(c1ccccc1)n1ccnc1 [CLOTRIMAZOLE],diameter of the inhibition zone (DIZ),[7],28 mm
O=c1c2ccccc2[se]n1-c1ccccc1 [EBSELEN],Activity,[2],Active
same,Activity,[3],Active
O=c1[nH]cc(F)c(=O)[nH]1 [FLUOROURACIL],pIC50,[1],5.10
